The source of these data is PMC3131534 (Chemistry & biology, 2011).

In one data set the test system is PfSENP1. Conditions: P. falciparum lysates; ref Ponder et al. Submitted; cited from earlier work.
The target in another data set is T1, ΔNhSENP1 (Homo sapiens, UniProt Q9P0U3).
T1 sequence (Q9P0U3 450-613 limits assumed): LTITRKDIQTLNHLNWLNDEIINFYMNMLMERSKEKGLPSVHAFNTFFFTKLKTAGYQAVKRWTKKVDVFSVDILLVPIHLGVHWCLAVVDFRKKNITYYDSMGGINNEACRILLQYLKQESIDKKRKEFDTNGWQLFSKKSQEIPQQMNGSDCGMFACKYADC
Kind of data set: ProSUMO processing. The data set is classed as biochemical. Conditions: 100nM ΔNhSENP1, 0–100μM compound, 30 min pre-treatment. The procedure, abridged: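 ΔNhSENP1 (100 nM) was pretreated with inhibitor for 30 min in 50 mM Tris pH 7.4, 5 mM NaCl, 5 mM DTT (37 °C in methods, room temperature in legend). It then cleaved recombinant hSUMO1 carrying its full pro-sequence and a C-terminal His6 tag for 1 h at 37 °C. Loss of the pro-region and tag was scored as a band shift on SDS-PAGE with Gelcode Blue stain, beside a substrate-only lane.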

Data set [1] is described as follows: Stability of the epoxide in aqueous media. Format: physicochemical. Particulars: relative to aza-aspartic acid epoxides.
For the next data set, the target named is T2, human DUB UCHL3 (Homo sapiens, UniProt P15374).
T2 sequence (P15374 1-230): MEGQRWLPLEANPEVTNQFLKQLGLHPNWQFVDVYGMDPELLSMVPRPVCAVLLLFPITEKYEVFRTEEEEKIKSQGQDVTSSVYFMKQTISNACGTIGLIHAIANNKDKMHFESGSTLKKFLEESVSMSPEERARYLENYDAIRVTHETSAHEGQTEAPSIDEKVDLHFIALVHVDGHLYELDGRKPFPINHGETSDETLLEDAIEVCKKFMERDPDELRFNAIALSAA
The data set can be described thus: Cross-reactivity against purified DUB. Format: biochemical. Particulars: purified enzyme, Figure S4.

The target of a further data set is T3, human SENP8 (Homo sapiens, UniProt Q96LD8).
T3 sequence (Q96LD8 1-212): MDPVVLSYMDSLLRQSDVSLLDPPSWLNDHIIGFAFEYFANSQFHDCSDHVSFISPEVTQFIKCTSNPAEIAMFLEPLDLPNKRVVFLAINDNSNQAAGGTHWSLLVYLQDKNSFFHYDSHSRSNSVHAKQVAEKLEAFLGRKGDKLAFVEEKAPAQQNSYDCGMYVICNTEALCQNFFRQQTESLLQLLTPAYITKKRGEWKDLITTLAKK
The data set can be described thus: Cross-reactivity against purified deNEDDylase. The data set is classed as biochemical. Conditions: purified enzyme, Figure S4.

Data set [2] relates to DUBs in HEK293 cell lysates. Kind of data set: Competition of HA-Ubvme probe labeling in HEK293 cell lysates. The data set is classed as binding, human. Conditions: Figure S4.
For a further data set, the target named is T4, endogenous SENP1 (Homo sapiens, UniProt Q9P0U3).
T4 sequence (Q9P0U3 1-644): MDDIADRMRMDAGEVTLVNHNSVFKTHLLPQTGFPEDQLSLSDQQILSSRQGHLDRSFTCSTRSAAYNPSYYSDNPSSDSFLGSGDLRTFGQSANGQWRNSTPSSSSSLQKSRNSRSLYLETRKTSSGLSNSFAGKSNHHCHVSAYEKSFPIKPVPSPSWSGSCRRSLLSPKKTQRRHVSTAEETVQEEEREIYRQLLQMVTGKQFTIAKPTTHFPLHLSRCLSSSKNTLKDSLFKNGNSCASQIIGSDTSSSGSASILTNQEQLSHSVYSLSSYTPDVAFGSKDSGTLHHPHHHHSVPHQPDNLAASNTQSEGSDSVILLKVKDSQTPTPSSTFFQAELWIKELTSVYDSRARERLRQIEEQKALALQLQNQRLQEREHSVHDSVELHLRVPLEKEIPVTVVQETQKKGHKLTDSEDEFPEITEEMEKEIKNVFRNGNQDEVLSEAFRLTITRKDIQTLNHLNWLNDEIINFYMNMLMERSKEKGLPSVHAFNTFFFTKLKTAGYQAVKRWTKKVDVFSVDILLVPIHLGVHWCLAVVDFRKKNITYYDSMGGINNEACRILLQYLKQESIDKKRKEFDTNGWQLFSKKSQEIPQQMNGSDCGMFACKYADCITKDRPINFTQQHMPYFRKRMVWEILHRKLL
The data set can be described thus: Cell lysate treatment, competition of HA-SUMO2vme labeling. Conditions: treatment of cell lysates. Format: binding.

For the next data set, the target named is T5, endogenous SENP6 (Homo sapiens, UniProt Q9GZR1).
T5 sequence (Q9GZR1 1-1112): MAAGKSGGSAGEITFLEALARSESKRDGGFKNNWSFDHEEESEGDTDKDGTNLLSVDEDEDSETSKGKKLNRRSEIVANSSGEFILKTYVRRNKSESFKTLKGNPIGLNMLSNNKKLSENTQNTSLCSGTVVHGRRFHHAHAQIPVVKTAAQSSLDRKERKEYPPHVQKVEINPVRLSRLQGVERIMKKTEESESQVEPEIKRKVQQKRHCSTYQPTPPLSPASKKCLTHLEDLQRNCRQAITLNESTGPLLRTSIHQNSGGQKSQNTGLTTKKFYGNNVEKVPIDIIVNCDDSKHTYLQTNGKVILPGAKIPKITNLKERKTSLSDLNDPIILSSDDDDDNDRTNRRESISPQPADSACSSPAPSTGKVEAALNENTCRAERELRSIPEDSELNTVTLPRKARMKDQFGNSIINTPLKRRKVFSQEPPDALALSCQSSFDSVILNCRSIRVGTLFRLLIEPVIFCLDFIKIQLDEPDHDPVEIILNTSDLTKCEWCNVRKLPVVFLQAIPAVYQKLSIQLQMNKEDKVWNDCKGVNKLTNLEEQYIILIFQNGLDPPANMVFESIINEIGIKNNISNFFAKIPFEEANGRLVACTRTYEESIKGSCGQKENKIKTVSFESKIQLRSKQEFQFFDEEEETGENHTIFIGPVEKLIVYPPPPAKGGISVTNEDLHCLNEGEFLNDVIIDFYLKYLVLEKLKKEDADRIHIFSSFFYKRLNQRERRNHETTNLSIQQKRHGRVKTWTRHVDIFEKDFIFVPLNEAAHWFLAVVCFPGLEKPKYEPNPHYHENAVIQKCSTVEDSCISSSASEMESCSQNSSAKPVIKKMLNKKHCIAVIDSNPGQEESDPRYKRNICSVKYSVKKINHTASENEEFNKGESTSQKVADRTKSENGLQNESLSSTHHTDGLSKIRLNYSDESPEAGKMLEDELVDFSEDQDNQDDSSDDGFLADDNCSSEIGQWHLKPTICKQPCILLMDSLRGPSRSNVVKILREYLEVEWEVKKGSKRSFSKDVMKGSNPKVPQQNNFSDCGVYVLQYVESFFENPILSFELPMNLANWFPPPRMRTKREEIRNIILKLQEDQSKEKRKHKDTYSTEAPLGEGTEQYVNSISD
Described as above. Format: binding. Particulars: treatment of cell lysates.

The test system of another data set is ΔNhSENPs1, 2, 5, 6 and 7. The data set can be described thus: Fluorogenic substrate screen against the panel of recombinant hSENPs. Format: biochemical, human. Conditions: 50μM inhibitor, 1 hour preincubation, heat map Figure 4. The procedure, abridged:
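Recombinant N-terminally truncated hSENPs were preincubated 1 h at 37 °C with 50 μM inhibitor in 50 mM Tris pH 8.0, 20 mM NaCl, 10 mM DTT. The enzyme level is given only for hSENP1, at 2 μM final. Then 100 nM Ac-QTGG-AFC (SENP1, 2, 5) or Ac-LRGG-AFC (SENP6, 7) was added. AFC release was read at 405/510 nm, 37 °C. Slope (RFU/min) was taken relative to DMSO (100%), averaging independent triplicates.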

For `O=C(O)CN(NC(=O)c1ccc(CNC(=O)c2cccc(C(=O)O)c2)cc1)C(=O)[C@H]1O[C@@H]1C(=O)N(Cc1cccc2ccccc12)Cc1cccc2ccccc12` [JCP666], the “potency against parasite SENP” value in the data set with PfSENP1 is listed as “effectively blocked PfSENP activity”.

With `O=C(O)c1cccc(C(=O)NCc2ccc(C(=O)NNC(=O)[C@H]3O[C@@H]3C(=O)N(Cc3cccc4ccccc34)Cc3cccc4ccccc34)cc2)c1` [VEA260], the “activity in ProSUMO processing assay” value on ΔNhSENP1 was “retained full activity against hSENP1”. In addition, in data set [1], the “stability of the compound” value is recorded as “more stable compound”. In addition, the “activity against UCHL3” value at human DUB UCHL3 is on record as “virtually no activity against either enzyme”. Also, on human SENP8, the “activity against hSENP8” value is on record as “virtually no activity against either enzyme”.

Consider `O=C(CNC(=O)c1ccc(CNC(=O)c2cccc(C(=O)O)c2)cc1)COC(=O)c1c2ccccc2cc2ccccc12` [VEA401], for which, in data set [2], the “block of DUB labeling by HA-Ubvme probe” value was “did not block labeling of DUBs”. Also, the “block of endogenous SENP1 labeling by HA-SUMO2vme probe” value on endogenous SENP1 is “not able to find conditions in which we could treat cell lysates with VEA401 and block labeling of endogenous SENP1 or SENP6”. For the same compound, the “block of endogenous SENP6 labeling by HA-SUMO2vme probe” value at endogenous SENP6 is “not able to find conditions in which we could treat cell lysates with VEA401 and block labeling of endogenous SENP1 or SENP6”.

`C[C@H](O)C(NC(=O)[C@H](CCC(N)=O)NC(=O)Cc1ccc(O)c([N+](=O)[O-])c1)C(=O)NCC(=O)NCC(=O)COC(=O)c1c2ccccc2cc2ccccc12` (some centres unmarked) [VEA499]: the “activity against UCHL3” value at human DUB UCHL3 is “only activity against hSENP8”. Moreover, the “relative inhibitor potency in the fixed concentration screen” value in the data set with ΔNhSENPs1, 2, 5, 6 and 7 is listed as “substantially more potent than the tripeptide (VEA498) equivalent”. Further, the “activity against hSENP8” value on human SENP8 was “only activity against hSENP8”.

With `CC(C)C[C@H](NC(=O)Cc1ccc(O)c([N+](=O)[O-])c1)C(=O)N[C@@H](CCCN=C(N)N)C(=O)NCC(=O)NCC(=O)COC(=O)c1c2ccccc2cc2ccccc12` [VEA561], the “activity against UCHL3” value at human DUB UCHL3 is “only activity against hSENP8”. The “relative inhibitor potency in the fixed concentration screen” value in the data set with ΔNhSENPs1, 2, 5, 6 and 7 is “most potent towards hSENP6 and hSENP7”. On human SENP8, the “activity against hSENP8” value was “only activity against hSENP8”.
